# From ChEMBL document CHEMBL5329156, “Discovery and development of novel substituted monohydrazides as potent antifungal agents” (RSC Med Chem, 2023)
# Activity calls are given as the source filed them. The calls are words filed in the database; no cut-off is given here.
# Experiments:
# [1] = tested on: Cryptococcus neoformans; assay: Antifungal activity against Cryptococcus neoformans ATCC MYA-895 assessed as fungal growth inhibition by double dilution method; format: functional
# How it was run: (§1)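 Broth microdilution after CLSI M27-A3/M38-A2 with minor changes. Single colony grown overnight in YPD at 35 °C, 200 rpm. Compound final range 0.06-31.3 µg/mL; incubated 48 h at 35 °C.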
# [2] = tested on: HEK293; assay: Cytotoxicity against human HEK-293 cells assessed as reduction in cell viability at 31.3 microg/ml; format: toxicity, cell-based; settings: dose 31.3 µg/ml
# How it was run: (§2)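 Cells in DMEM with 10% FBS and 1% Pen/Strep, seeded at 10,000 cells/well and held overnight at 37 °C, 5% CO2. Compounds added at final 31.3-0.12 µg/mL (0.05% DMSO vehicle) for 24 h. Resazurin then added for 6 h; fluorescence read at ex 560/em 590. Triton X-100 1% as positive control; values normalized to vehicle. Run in quadruplicate.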
# [3] = tested on: Kodamaea ohmeri; assay: Antifungal activity against Kodamaea ohmeri AR Bank # 396 assessed as fungal growth inhibition by double dilution method; format: functional; how it was run: as §1
# [4] = tested on: [Candida] auris; assay: Antifungal activity against Candida auris AR Bank # 388 assessed as fungal growth inhibition by double dilution method; format: functional; settings: Candidozyma auris; how it was run: as §1
# [5] = tested on: [Candida] auris; assay: Antifungal activity against Candida auris AR Bank # 383 assessed as fungal growth inhibition by double dilution method; format: functional; settings: Candidozyma auris; how it was run: as §1
# [6] = tested on: Saccharomyces cerevisiae; assay: Antifungal activity against Saccharomyces cerevisiae AR Bank # 399 assessed as fungal growth inhibition by double dilution method; format: functional; how it was run: as §1
# [7] = tested on: Aspergillus fumigatus; assay: Antifungal activity against Aspergillus fumigatus NRRL 6113 assessed as fungal growth inhibition by double dilution method; format: functional
# [8] = tested on: Candida albicans; assay: Antifungal activity against Candida albicans ATCC 10231 assessed as fungal growth inhibition by double dilution method; format: functional; how it was run: as §1
# [9] = tested on: Candida albicans; assay: Antifungal activity against Candida albicans ATCC 64124 assessed as fungal growth inhibition by double dilution method; format: functional
# How it was run: (§3)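 Broth microdilution after CLSI M27-A3/M38-A2 with minor modifications. A single colony was grown overnight in YPD at 35 °C with shaking at 200 rpm. Cells were mixed 1:1 with compound (final 0.06-31.3 µg/mL, from DMSO stocks) and incubated 48 h at 35 °C.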
# [10] = tested on: Candida albicans; assay: Antifungal activity against itraconazole/fluconazole resistant Candida albicans ATCC MYA-1003 assessed as fungal growth inhibition by double dilution method; format: functional; how it was run: as §3
# [11] = tested on: Aspergillus fumigatus; assay: Antifungal activity against Aspergillus fumigatus NRRL 163 assessed as fungal growth inhibition by double dilution method; format: functional
# [12] = tested on: Pichia kudriavzevii; assay: Antifungal activity against Pichia kudriavzevii AR Bank # 397 assessed as fungal growth inhibition by double dilution method; format: functional; how it was run: as §1
# [13] = tested on: [Candida] auris; assay: Antifungal activity against Candida auris AR Bank # 386 assessed as fungal growth inhibition by double dilution method; format: functional; settings: Candidozyma auris; how it was run: as §1
# [14] = tested on: [Candida] auris; assay: Antifungal activity against Candida auris AR Bank # 390 assessed as fungal growth inhibition by double dilution method; format: functional; settings: Candidozyma auris; how it was run: as §1
# [15] = tested on: Aspergillus terreus; assay: Antifungal activity against Aspergillus terreus ATCC MYA-3633 assessed as fungal growth inhibition by double dilution method; format: functional
# [16] = tested on: [Candida] auris; assay: Antifungal activity against Candida auris AR Bank # 0384 assessed as fungal growth inhibition by double dilution method; format: functional; settings: Candidozyma auris; how it was run: as §1
# [17] = tested on: [Candida] auris; assay: Antifungal activity against Candida auris AR Bank # 385 assessed as fungal growth inhibition by double dilution method; format: functional; settings: Candidozyma auris; how it was run: as §1
# [18] = tested on: Candida duobushaemulonii; assay: Antifungal activity against Candida duobushaemulonii AR Bank # 394 assessed as fungal growth inhibition by double dilution method; format: functional; settings: Candidozyma duobushaemuli; how it was run: as §1
# [19] = tested on: [Candida] haemuloni; assay: Antifungal activity against Candida haemulonii AR Bank # 393 assessed as fungal growth inhibition by double dilution method; format: functional; settings: Candidozyma haemuli; how it was run: as §1
# [20] = tested on: Candida albicans; assay: Antifungal activity against itraconazole/fluconazole susceptible Candida albicans ATCC MYA-2310 assessed as fungal growth inhibition by double dilution method; format: functional; how it was run: as §3
# [21] = tested on: [Candida] auris; assay: Antifungal activity against Candida auris AR Bank # 387 assessed as fungal growth inhibition by double dilution method; format: functional; settings: Candidozyma auris; how it was run: as §1
# [22] = tested on: [Candida] auris; assay: Antifungal activity against Candida auris AR Bank # 381 assessed as fungal growth inhibition by double dilution method; format: functional; settings: Candidozyma auris; how it was run: as §1
# [23] = tested on: [Candida] auris; assay: Antifungal activity against Candida auris AR Bank # 384 assessed as fungal growth inhibition by double dilution method; format: functional; settings: Candidozyma auris; how it was run: as §1
# [24] = tested on: Aspergillus flavus; assay: Antifungal activity against Aspergillus flavus ATCC MYA-3631 assessed as fungal growth inhibition by double dilution method; format: functional
# [25] = tested on: Candida albicans; assay: Antifungal activity against itraconazole/fluconazole resistant Candida albicans ATCC 90819 assessed as fungal growth inhibition by double dilution method; format: functional; how it was run: as §3
# [26] = tested on: Saccharomyces cerevisiae; assay: Antifungal activity against Saccharomyces cerevisiae AR Bank # 400 assessed as fungal growth inhibition by double dilution method; format: functional; how it was run: as §1
# [27] = tested on: Clavispora lusitaniae; assay: Antifungal activity against Clavispora lusitaniae AR Bank # 398 assessed as fungal growth inhibition by double dilution method; format: functional; how it was run: as §1
# [28] = tested on: Aspergillus fumigatus; assay: Antifungal activity against Aspergillus fumigatus NRRL 5109 assessed as fungal growth inhibition by double dilution method; format: functional
# [29] = tested on: [Candida] auris; assay: Antifungal activity against Candida auris AR Bank # 382 assessed as fungal growth inhibition by double dilution method; format: functional; settings: Candidozyma auris; how it was run: as §1
# [30] = tested on: Pichia kudriavzevii; assay: Antifungal activity against Pichia kudriavzevii ATCC 6258 assessed as fungal growth inhibition by double dilution method; format: functional; how it was run: as §1
# [31] = tested on: Nakaseomyces glabratus; assay: Antifungal activity against Candida glabrata ATCC 2001 assessed as fungal growth inhibition by double dilution method; format: functional; how it was run: as §1
# [32] = tested on: Candida albicans; assay: Antifungal activity against itraconazole/fluconazole susceptible Candida albicans ATCC MYA-2876 assessed as fungal growth inhibition by double dilution method; format: functional; how it was run: as §3
# [33] = tested on: Candida duobushaemulonii; assay: Antifungal activity against Candida duobushaemulonii AR Bank # 391 assessed as fungal growth inhibition by double dilution method; format: functional; settings: Candidozyma duobushaemuli; how it was run: as §1
# [34] = tested on: [Candida] haemuloni; assay: Antifungal activity against Candida haemulonii AR Bank # 395 assessed as fungal growth inhibition by double dilution method; format: functional; settings: Candidozyma haemuli; how it was run: as §1
# [35] = tested on: Nakaseomyces glabratus; assay: Antifungal activity against Candida glabrata ATCC 22019 assessed as fungal growth inhibition by double dilution method; format: functional; how it was run: as §1
# [36] = tested on: Candida duobushaemulonii; assay: Antifungal activity against Candida duobushaemulonii AR Bank # 392 assessed as fungal growth inhibition by double dilution method; format: functional; settings: Candidozyma duobushaemuli; how it was run: as §1
# [37] = tested on: HepG2; assay: Cytotoxicity against human HepG2 cells assessed as reduction in cell viability upto 31.3 microg/ml; format: toxicity, cell-based; settings: dose < 31.3 µg/ml; how it was run: as §2
# [38] = tested on: Candida albicans; assay: Antibiofilm activity against Candida albicans ATCC 10231 assessed as reduction in biofilm production at 1.96 to 3.9 microg/ml by biofilm formation assay; format: functional, organism-based; settings: dose 1.96-3.9 µg/ml
# [39] = tested on: J774.A1; assay: Cytotoxicity against J774A.1 cells assessed as reduction in cell viability at 31.3 microg/ml; format: toxicity, cell-based; settings: mouse, dose 31.3 µg/ml; how it was run: as §2
# [40] = tested on: Aspergillus nidulans; assay: Antifungal activity against Aspergillus nidulans ATCC 38163 assessed as fungal growth inhibition by double dilution method; format: functional
# [41] = tested on: Candida albicans; assay: Antifungal activity against itraconazole/fluconazole resistant Candida albicans ATCC MYA-1237 assessed as fungal growth inhibition by double dilution method; format: functional; how it was run: as §3
# [42] = tested on: [Candida] auris; assay: Antifungal activity against Candida auris AR Bank # 389 assessed as fungal growth inhibition by double dilution method; format: functional; settings: Candidozyma auris; how it was run: as §1
# [43] = tested on: [Candida] auris; assay: Antifungal activity against Candida auris AR Bank # 0390 assessed as fungal growth inhibition by double dilution method; format: functional; settings: Candidozyma auris; how it was run: as §1
smiles,measurement,setting,value
O=C(NNc1cccc(F)c1)c1ccccn1,MIC,[1],0.12 µg/mL
same,Activity,[2],Non-Toxic
same,MIC,[3],0.24 µg/mL
same,MIC,[4],0.49 µg/mL
same,MIC,[5],1.95 µg/mL
same,MIC,[6],1.95 µg/mL
same,MIC,[7],> 31.3 µg/mL
same,MIC,[8],≤ 0.06 µg/mL
same,MIC,[9],0.98 µg/mL
same,MIC,[10],0.98 µg/mL
same,MIC,[11],> 31.3 µg/mL
same,MIC,[12],0.24 µg/mL
same,MIC,[13],0.49 µg/mL
same,MIC,[14],0.24 µg/mL
same,MIC,[15],1.95 µg/mL
same,MIC,[16],1.95 µg/mL
same,MIC,[17],0.98 µg/mL
same,MIC,[18],0.49 µg/mL
same,MIC,[19],0.12 µg/mL
same,MIC,[20],1.95 µg/mL
same,MIC,[21],0.49 µg/mL
same,MIC,[22],0.49 µg/mL
same,MIC,[23],1.95 µg/mL
same,MIC,[24],7.8 µg/mL
same,MIC,[25],0.49 µg/mL
same,MIC,[26],1.95 µg/mL
same,MIC,[27],0.98 µg/mL
same,MIC,[28],> 31.3 µg/mL
same,MIC,[29],0.98 µg/mL
same,MIC,[30],0.24 µg/mL
same,MIC,[31],1.95 µg/mL
same,MIC,[32],0.98 µg/mL
same,MIC,[33],0.49 µg/mL
same,MIC,[34],≤ 0.06 µg/mL
same,MIC,[35],1.95 µg/mL
same,MIC,[36],0.24 µg/mL
same,Activity,[37],Non-Toxic
same,Activity,[38],Active
same,Activity,[39],Non-Toxic
same,MIC,[40],0.49 µg/mL
same,MIC,[41],0.98 µg/mL
same,MIC,[42],0.12 µg/mL
same,MIC,[43],0.24 µg/mL
